In article PMC5260928 (Bioorganic & medicinal chemistry, 2016):
pIC50, pKi: −log10 of the molar value.

Columns and labels:
[1] = target: gp41 hydrophobic pocket (Fe(envC)3) (Human immunodeficiency virus type 1 group M subtype B, UniProt P04578); assay: Surface plasmon resonance; type: binding, HIV-1; conditions: for kd: SPR 1:1 binding kinetic analysis, RUmax fixed; for kd1 / kd2: bivalent binding model
HIV-1 Ba-L and IIIB = assay: Virus-cell fusion; type: cell-based; conditions: for activity against VCF: result in words; for pIC50: Human immunodeficiency virus 1, BAL|IIIB, read-out: IC50 against VCF
Procedure, shortened: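 MAGI-CCR5 cells, 10,000 per well, grown overnight in DMEM with 10% FBS. Medium replaced with test compound at 6 dilutions, each in triplicate. HIV-1 Ba-L (CCR5-tropic) or IIIB (CXCR4-tropic) added at ~10 TCID50/well. Assay run at 2% serum and incubated 48 h. Read-out is Tat-induced β-Gal expression by chemiluminescence.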

[2] = target: gp41 hydrophobic pocket (Fe(env2.0)3) (Human immunodeficiency virus type 1 group M subtype B, UniProt P04578); assay: Fluorescence competitive binding assay for the hydrophobic pocket, Fe; design: species or system HIV-1; conditions: for improvement (reduction) of KI over the respective monomer: compared with monomers 3 and 4; for pKi: Inhibition constant KI, dimers, 1:1 binding model with Rt = 7.2 µM, poor fit
HXB2 Env = conditions: read-out: IC50 CCF; cell-cell fusion, three-subunit peptidomimetics; cited from earlier work
HIV-1 Ba-L = assay: CCR5-tropic MAGI antiviral assay; type: cell-based; conditions: Ba-L virus
HIV-1 IIIB = assay: CXCR4-tropic MAGI antiviral assay; type: cell-based; conditions: IIIB virus

In the case of `Nc1ccc(C(=O)N[C@@H](Cc2c[nH]c3ccccc23)C(=O)O)cc1OCCc1c[nH]c2ccccc12` [Compound 3, H2N-[Trp]-Trp-OH], the kd [1] was 0.834 s⁻¹ and the “activity against VCF” value (HIV-1 Ba-L and IIIB) was “ineffective”.

With `O=C(CCc1c[nH]c2ccccc12)NCCCCCC(=O)Nc1ccc(C(=O)N[C@@H](Cc2c[nH]c3ccccc23)C(=O)O)cc1OCc1ccc(Cl)cc1` [Compound 11] the “improvement (reduction) of KI over the respective monomer” value [2] was 6 fold, the kd [1] was 0.186 s⁻¹ and the pIC50 (HIV-1 Ba-L and IIIB) was 4.77 to 4.89.

In the case of `Nc1ccc(C(=O)N[C@@H](Cc2c[nH]c3ccccc23)C(=O)O)cc1OCc1ccc(Cl)cc1` [Compound 4, H2N-[Phe4Cl]-Trp-OH], the kd [1] was 0.820 s⁻¹ and the “activity against VCF” value (HIV-1 Ba-L and IIIB) was “ineffective”.

In the case of `O=C(CCc1c[nH]c2ccccc12)NCCCCCC(=O)Nc1ccc(C(=O)N[C@@H](Cc2c[nH]c3ccccc23)C(=O)O)cc1OCCc1c[nH]c2ccccc12` [Compound 10], the “improvement (reduction) of KI over the respective monomer” value [2] was 6 fold, the kd [1] was 0.093 s⁻¹ and the pIC50 (HIV-1 Ba-L and IIIB) was 4.77 to 4.89.

In the case of H2N-Trp-[Trp]-Leu-COOH, the pIC50 (HXB2 Env) is given as 5.30.

With `O=C(CCC(=O)Nc1ccc(C(=O)N[C@@H](Cc2c[nH]c3ccccc23)C(=O)O)cc1OCCc1c[nH]c2ccccc12)NCCOCCOCCOCCNC(=O)CCC(=O)Nc1ccc(C(=O)N[C@@H](Cc2c[nH]c3ccccc23)C(=O)O)cc1OCCc1c[nH]c2ccccc12` [Compound 7] the “residual fusion activity at plateau of antiviral activity” value (HIV-1 Ba-L) was ~ 20%, the “residual fusion activity at plateau of antiviral activity” value (HIV-1 IIIB) was ~ 6% and the pKi [2] was 6.00. For the same compound, the kd [1] was 0.060 s⁻¹, the kd1 [1] was 0.0869 s⁻¹ and the kd2 [1] was 0.0145 s⁻¹. It also gave a pIC50 (HIV-1 Ba-L and IIIB) of 5.30 to 5.52.

With `O=C(CCC(=O)Nc1ccc(C(=O)N[C@@H](Cc2c[nH]c3ccccc23)C(=O)O)cc1OCc1ccc(Cl)cc1)NCCOCCOCCOCCNC(=O)CCC(=O)Nc1ccc(C(=O)N[C@@H](Cc2c[nH]c3ccccc23)C(=O)O)cc1OCc1ccc(Cl)cc1` [Compound 8] the pKi [2] was 5.28, the kd [1] was 0.037 s⁻¹ and the kd1 [1] was 0.0638 s⁻¹. The kd2 [1] was 0.0033 s⁻¹ and the pIC50 (HIV-1 Ba-L and IIIB) was 5.30 to 5.52.

For H2N-Asn-[Trp]-Trp-COOH, the pIC50 (HXB2 Env) is listed as 5.22.
